Calls of active or inactive are those of the source. The rule behind the calls is not given here.
Key:
Mycobacterium avium [1] = assay: Antimycobacterial activity against Mycobacterium avium ATCC 25291 at 50 ug/mL after 24 to 48 hrs by MABA; type: functional
How it was run: (§1)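 Compounds in DMSO (100× highest final concentration), diluted in 7H9GC; tested at 100, 50, 10 and 1 µg/mL in triplicate, three experiments. Frozen inoculum diluted in 7H9GC. Read visually and spectrophotometrically. […], mean given. Visual MIC = lowest concentration preventing blue-to-pink change.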

Pseudomonas aeruginosa = assay: Antibacterial activity against Pseudomonas aeruginosa up to 100 ug/ml after 16 to 20 hrs by broth microdilution method; type: functional, organism-based
[2] = tested on: Mycobacterium tuberculosis; assay: Antimycobacterial activity against Mycobacterium tuberculosis H37Ra at 10 ug/mL after 24 to 48 hrs by MABA; type: functional; how it was run: as §1
Streptococcus pneumoniae = assay: Antibacterial activity against Streptococcus pneumoniae up to 100 ug/ml after 16 to 20 hrs by broth microdilution method; type: functional, organism-based
[3] = tested on: Mycobacterium tuberculosis; assay: Antimycobacterial activity against Mycobacterium tuberculosis H37Ra at 50 ug/mL after 24 to 48 hrs by MABA; type: functional; how it was run: as §1
HepG2 = assay: Toxicity against HepG2 cells; type: functional, cell-based; conditions: Homo sapiens
Mycobacterium avium [4] = assay: Antimycobacterial activity against Mycobacterium avium ATCC 25291 at 100 ug/mL after 24 to 48 hrs by MABA; type: functional; how it was run: as §1
Bacillus subtilis = assay: Antibacterial activity against Bacillus subtilis up to 100 ug/ml after 16 to 20 hrs by broth microdilution method; type: functional, organism-based
[5] = tested on: Mycobacterium tuberculosis; assay: Antimycobacterial activity against Mycobacterium tuberculosis H37Ra at 100 ug/mL after 24 to 48 hrs by MABA; type: functional; how it was run: as §1
Mycobacterium avium [6] = assay: Antimycobacterial activity against Mycobacterium avium ATCC 25291 at 10 ug/mL after 24 to 48 hrs by MABA; type: functional; how it was run: as §1
Enterococcus faecalis = assay: Antibacterial activity against Enterococcus faecalis up to 100 ug/ml after 16 to 20 hrs by broth microdilution method; type: functional, organism-based
Salmonella typhimurium = assay: Antibacterial activity against Salmonella Typhimurium up to 100 ug/ml after 16 to 20 hrs by broth microdilution method; type: functional, organism-based; conditions: Salmonella enterica subsp. enterica serovar Typhimurium
Escherichia coli = assay: Antibacterial activity against Escherichia coli up to 100 ug/ml after 16 to 20 hrs by broth microdilution method; type: functional, organism-based
Staphylococcus aureus = assay: Antibacterial activity against Staphylococcus aureus up to 100 ug/ml after 16 to 20 hrs by broth microdilution method; type: functional, organism-based
Proteus vulgaris = assay: Antibacterial activity against Proteus vulgaris up to 100 ug/ml after 16 to 20 hrs by broth microdilution method; type: functional, organism-based
[7] = tested on: Staphylococcus epidermidis; assay: Antibacterial activity against Staphylococcus epidermidis up to 100 ug/ml after 16 to 20 hrs by broth microdilution method; type: functional, organism-based
Mycobacterium avium [8] = assay: Antimycobacterial activity against Mycobacterium avium ATCC 25291 at 2 ug/mL after 24 to 48 hrs by MABA; type: functional
[9] = tested on: Mycobacterium tuberculosis; assay: microbe, parasite or virus in culture; conditions: H37Ra
Mycobacterium avium [10] = assay: Antimycobacterial activity against Mycobacterium avium ATCC 25291 at 1 ug/mL after 24 to 48 hrs by MABA; type: functional; how it was run: as §1

Row | Structure (SMILES) | inhibition at 50 µg/mL (Mycobacterium avium [1]) | Activity (Pseudomonas aeruginosa) | inhibition at 10 µg/mL [2] | Activity (Streptococcus pneumoniae) | inhibition at 50 µg/mL [3] | Activity (HepG2) | inhibition at 100 µg/mL (Mycobacterium avium [4]) | Activity (Bacillus subtilis) | inhibition at 100 µg/mL [5] | inhibition at 10 µg/mL (Mycobacterium avium [6]) | Activity (Enterococcus faecalis) | Activity (Salmonella typhimurium) | Activity (Escherichia coli) | Activity (Staphylococcus aureus) | Activity (Proteus vulgaris) | Activity [7] | inhibition at 2 µg/mL (Mycobacterium avium [8]) | inhibition at 1 µg/mL [9] | inhibition at 1 µg/mL (Mycobacterium avium [10])
1 | [N-]=[N+]=NC(CCl)c1cn(COCCO)c(=O)[nH]c1=O (stereo unspecified) | 100% | inactive | 50% | inactive | 100% | Not toxic | 100% | inactive | 100% | 50% | inactive | inactive | inactive | inactive | inactive | inactive | – | – | –
2 | CC[C@H]1OC(=O)[C@H](C)[C@@H](O[C@H]2C[C@@](C)(OC)[C@@H](O)[C@H](C)O2)[C@H](C)[C@@H](O[C@@H]2O[C@H](C)C[C@H](N(C)C)[C@H]2O)[C@](C)(OC)C[C@@H](C)C(=O)[C@H](C)[C@@H](O)[C@]1(C)O [CLARITHROMYCIN] | – | – | – | – | – | – | – | – | – | – | – | – | – | – | – | – | 95% | – | –
3 | C=C(N=[N+]=[N-])c1cn(COCCO)c(=O)[nH]c1=O | 50% | inactive | 25% | inactive | 100% | Not toxic | 50% | inactive | 100% | 50% | inactive | inactive | inactive | inactive | inactive | inactive | – | – | –
4 | CO[C@H]1/C=C/O[C@@]2(C)Oc3c(C)c(O)c4c(O)c(c(/C=N/N5CCN(C)CC5)c(O)c4c3C2=O)NC(=O)/C(C)=C\C=C\[C@H](C)[C@H](O)[C@@H](C)[C@@H](O)[C@@H](C)[C@H](OC(C)=O)[C@@H]1C [RIFAMPIN] | – | – | – | – | – | – | – | – | – | – | – | – | – | – | – | – | 90% | 100% | 100%
5 | CCCCCCCCCCC#Cc1cn(COC(CO)CO)c(=O)[nH]c1=O | 25% | inactive | 50% | inactive | 100% | Not toxic | 100% | inactive | 100% | – | inactive | inactive | inactive | inactive | inactive | inactive | – | – | –
6 | CCCCCCCCC#Cc1cn(COC(CO)CO)c(=O)[nH]c1=O | 25% | inactive | 50% | inactive | 100% | Not toxic | 100% | inactive | 100% | – | inactive | inactive | inactive | inactive | inactive | inactive | – | – | –

— ChEMBL document CHEMBL1146361, “Studies on acyclic pyrimidines as inhibitors of mycobacteria” (Bioorg Med Chem, 2007)
